Experimental data from ChEMBL document CHEMBL1123998, “Radioiodinated benzodiazepines: agents for mapping glial tumors” (J Med Chem, 1988).

Key:
Rattus norvegicus [1] = organism: Rattus norvegicus; assay: Radioligand binding in adrenal gland after 30 min; format: functional
Procedure, shortened: (§1)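 Male Sprague-Dawley rats (160–265 g) under light ether received 16–19 μCi ¹²⁵I-ligand in 0.20–0.25 mL 15:85 EtOH/PBS pH 6.0 via the femoral vein. They were decapitated at 5 min, 30 min, 2, 6 or 24 h, and tissues were weighed and gamma-counted. Results are % injected dose/g wet tissue, normalized to a 200-g rat; N = 5 per time point.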

Rattus norvegicus [2] = organism: Rattus norvegicus; assay: Radioligand binding in adrenal tissue after 6 hr; format: functional; procedure, shortened: as §1
Rattus norvegicus [3] = organism: Rattus norvegicus; assay: Radioligand binding in heart tissue after 30 min; format: functional; procedure, shortened: as §1
Rattus norvegicus [4] = organism: Rattus norvegicus; assay: Radioligand binding in blood after 30 min; format: functional; procedure, shortened: as §1
[5] = molecular target: Translocator protein (Rattus norvegicus) (UniProt P16257); assay: Reduced radioligand binding following 30 min intravenous 10 mg/kg PK11195 in heart tissue; format: functional, organism-based; parameters: dose 10 mg/kg
Rattus norvegicus [6] = organism: Rattus norvegicus; assay: Radioligand binding in heart tissue after 5 min; format: functional; procedure, shortened: as §1
Rattus norvegicus [7] = organism: Rattus norvegicus; assay: Radioligand binding in thyroid tissue after 2 hr; format: functional, Thyroid gland; procedure, shortened: as §1
Rattus norvegicus [8] = organism: Rattus norvegicus; assay: Radioligand binding in thyroid tissue after 30 min; format: functional, Thyroid gland; procedure, shortened: as §1
[9] = molecular target: Translocator protein (Rattus norvegicus) (UniProt P16257); assay: Reduced radioligand binding following 30 min intravenous 10 mg/kg PK11195 in adrenal tissue; format: functional, organism-based; parameters: dose 10 mg/kg; details: at 10 mg/kg
Rattus norvegicus [10] = organism: Rattus norvegicus; assay: Radioligand binding in heart tissue after 2 hr; format: functional; procedure, shortened: as §1
Rattus norvegicus [11] = organism: Rattus norvegicus; assay: Radioligand binding in thyroid tissue after 2 hr in rats given oral KI solution; format: functional, Thyroid gland
[12] = molecular target: Translocator protein (Rattus norvegicus) (UniProt P16257); assay: Reduced radioligand binding following 30 min intravenous 10 mg/kg PK11195 in lung tissue; format: functional, organism-based; parameters: dose 10 mg/kg
Rattus norvegicus [13] = organism: Rattus norvegicus; assay: Radioligand binding in adrenal tissue after 24 hr r; format: functional; procedure, shortened: as §1
[14] = molecular target: Translocator protein (Rattus norvegicus) (UniProt P16257); assay: Reduced radioligand binding following 30 min intravenous 10 mg/kg PK11195 in adrenal gland; format: functional, organism-based; parameters: dose 10 mg/kg
Rattus norvegicus [15] = organism: Rattus norvegicus; assay: Radioligand binding in brain tissue after 5 min; format: functional; procedure, shortened: as §1
[16] = molecular target: Translocator protein (Rattus norvegicus) (UniProt P16257); assay: Reduced radioligand binding following 30 min intravenous 10 mg/kg PK11195 in submaxillary gland; format: functional, organism-based; parameters: dose 10 mg/kg
Rattus norvegicus [17] = organism: Rattus norvegicus; assay: Radioligand binding in thyroid tissue after 24 hr r; format: functional, Thyroid gland; procedure, shortened: as §1
Rattus norvegicus [18] = organism: Rattus norvegicus; assay: Radioligand binding in heart tissue after 24 hr r; format: functional; procedure, shortened: as §1
[19] = molecular target: Translocator protein (Rattus norvegicus) (UniProt P16257); assay: Reduced radioligand binding following 30 min intravenous 10 mg/kg PK11195 in kidney tissue; format: functional, organism-based; parameters: dose 10 mg/kg
[20] = molecular target: Translocator protein (Rattus norvegicus) (UniProt P16257); assay: Reduced radioligand binding following 30 min intravenous 10 mg/kg PK11195 in brain tissue; format: functional, organism-based; parameters: dose 10 mg/kg
Rattus norvegicus [21] = organism: Rattus norvegicus; assay: Radioligand binding in thyroid tissue after 5 min; format: functional, Thyroid gland; procedure, shortened: as §1
Rattus norvegicus [22] = organism: Rattus norvegicus; assay: Radioligand binding in blood after 2 hr; format: functional; procedure, shortened: as §1
[23] = molecular target: GABA-A receptor; anion channel; assay: Binding affinity for GABA-A benzodiazepine receptor of rat brain
Procedure, shortened: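 Frozen rat brain (central receptor) and kidney (peripheral site) sections, 20 μm, were prewashed 3 × 5 min in 50 mM Tris pH 7.4 at 0 °C. They were incubated 90 min with 5 nM [³H]flunitrazepam plus graded competitor, with 1 μM PK 11195 defining nonspecific binding. Film autoradiography (10 days, ¹⁴C standards) was read by densitometry. Ki = IC50/(1+[L]/Kd), Kd 40 nM; N = 3.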

Rattus norvegicus [24] = organism: Rattus norvegicus; assay: Radioligand binding in adrenal gland after 5 min; format: functional; procedure, shortened: as §1
[25] = molecular target: Translocator protein (Rattus norvegicus) (UniProt P16257); assay: Reduced radioligand binding following 30 min intravenous 10 mg/kg PK11195 in blood; format: functional, organism-based; parameters: dose 10 mg/kg
Rattus norvegicus [26] = organism: Rattus norvegicus; assay: Radioligand binding in kidney tissue after 24 hr r; format: functional; procedure, shortened: as §1
Rattus norvegicus [27] = organism: Rattus norvegicus; assay: Radioligand binding in adrenal tissue after 2 hr; format: functional; procedure, shortened: as §1
Rattus norvegicus [28] = organism: Rattus norvegicus; assay: Radioligand binding in blood after 5 min; format: functional; procedure, shortened: as §1
Translocator protein = Translocator protein (Rattus norvegicus, UniProt P16257); assay: Binding affinity for peripheral benzodiazepine receptor of rat kidney
Rattus norvegicus [29] = organism: Rattus norvegicus; assay: Radioligand binding in brain tissue after 2 hr; format: functional; procedure, shortened: as §1
Rattus norvegicus [30] = organism: Rattus norvegicus; assay: Radioligand binding in thyroid tissue after 6 hr; format: functional, Thyroid gland; procedure, shortened: as §1
Rattus norvegicus [31] = organism: Rattus norvegicus; assay: Radioligand binding in kidney tissue after 5 min; format: functional; procedure, shortened: as §1
Rattus norvegicus [32] = organism: Rattus norvegicus; assay: (§2) Radioligand binding in brain tissue after 24 hr r; format: functional; procedure, shortened: as §1
Rattus norvegicus [33] = organism: Rattus norvegicus; assay: Radioligand binding in kidney tissue after 6 hr; format: functional; procedure, shortened: as §1
Rattus norvegicus [34] = organism: Rattus norvegicus; assay: as §2; format: functional; procedure, shortened: as §1; remark: listed apart in the source
Rattus norvegicus [35] = organism: Rattus norvegicus; assay: Radioligand binding in kidney tissue after 30 min; format: functional; procedure, shortened: as §1
Rattus norvegicus [36] = organism: Rattus norvegicus; assay: Radioligand binding in blood after 24 hr r; format: functional; procedure, shortened: as §1
Rattus norvegicus [37] = organism: Rattus norvegicus; assay: Radioligand binding in brain tissue after 30 min; format: functional; procedure, shortened: as §1
Rattus norvegicus [38] = organism: Rattus norvegicus; assay: Radioligand binding in kidney tissue after 2 hr; format: functional; procedure, shortened: as §1
Rattus norvegicus [39] = organism: Rattus norvegicus; assay: Radioligand binding in heart tissue after 6 hr; format: functional; procedure, shortened: as §1
Rattus norvegicus [40] = organism: Rattus norvegicus; assay: Radioligand binding in blood after 6 hr; format: functional; procedure, shortened: as §1

Chain of Translocator protein (Rattus norvegicus) (P16257 whole entry, looked up): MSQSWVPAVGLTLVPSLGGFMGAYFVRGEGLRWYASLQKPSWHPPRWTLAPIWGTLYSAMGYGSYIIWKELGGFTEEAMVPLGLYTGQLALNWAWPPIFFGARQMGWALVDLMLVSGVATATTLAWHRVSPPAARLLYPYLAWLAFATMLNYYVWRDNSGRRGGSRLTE
Chain of Translocator protein (P16257 whole entry, looked up): as above

CN1C(=O)CN=C(c2ccc(I)cc2)c2cc(Cl)ccc21
Activity (Rattus norvegicus [1]): 7.85 | Activity (Rattus norvegicus [2]): 0.6 | Activity (Rattus norvegicus [3]): 1.13 | Activity (Rattus norvegicus [4]): 0.11 | Distribution [5]: 0.76 | Change ([5]; at 10 mg/kg): -34% | Activity (Rattus norvegicus [6]): 2.18 | Activity (Rattus norvegicus [7]): 4.26 | Activity (Rattus norvegicus [8]): 2.25 | Change [9]: -75% | Activity (Rattus norvegicus [10]): 0.5 | Activity (Rattus norvegicus [11]): 0.49 | Distribution [12]: 0.58 | Change ([12]; at 10 mg/kg): -46% | Activity (Rattus norvegicus [13]): 0.05 | Distribution [14]: 1.74 | Activity (Rattus norvegicus [15]): 1 | Distribution [16]: 0.74 | Change ([16]; at 10 mg/kg): -49% | Activity (Rattus norvegicus [17]): 10.85 | Activity (Rattus norvegicus [18]): 0.02 | Distribution [19]: 0.74 | Change ([19]; at 10 mg/kg): -35% | Distribution [20]: 0.69 | Activity (Rattus norvegicus [21]): 3.27 | Activity (Rattus norvegicus [22]): 0.1 | Ki [23]: > 1000 nM | Activity (Rattus norvegicus [24]): 7.1 | Distribution [25]: 0.16 | Activity (Rattus norvegicus [26]): 0.03 | Activity (Rattus norvegicus [27]): 2.38 | Activity (Rattus norvegicus [28]): 0.22 | Ki (Translocator protein): 13.6 nM | Activity (Rattus norvegicus [29]): 0.35 | Activity (Rattus norvegicus [30]): 11.85 | Activity (Rattus norvegicus [31]): 1.78 | Activity (Rattus norvegicus [32]): 0.01 | Activity (Rattus norvegicus [33]): 0.21 | Activity (Rattus norvegicus [34]): 0.14 | Activity (Rattus norvegicus [35]): 1.05 | Activity (Rattus norvegicus [36]): 0.01 | Activity (Rattus norvegicus [37]): 0.6 | Activity (Rattus norvegicus [38]): 0.51 | Activity (Rattus norvegicus [39]): 0.19 | Activity (Rattus norvegicus [40]): 0.05

CN1C(=O)CN=C(c2ccc(Cl)cc2)c2cc(I)ccc21
Activity (Rattus norvegicus [1]): 3.63 | Activity (Rattus norvegicus [2]): 1.3 | Activity (Rattus norvegicus [3]): 0.77 | Activity (Rattus norvegicus [4]): 0.15 | Activity (Rattus norvegicus [6]): 1.15 | Activity (Rattus norvegicus [7]): 5.57 | Activity (Rattus norvegicus [8]): 4.42 | Activity (Rattus norvegicus [10]): 0.63 | Activity (Rattus norvegicus [13]): 0.42 | Activity (Rattus norvegicus [15]): 0.75 | Activity (Rattus norvegicus [17]): 17.2 | Activity (Rattus norvegicus [18]): 0.25 | Activity (Rattus norvegicus [21]): 1.5 | Activity (Rattus norvegicus [22]): 0.12 | Ki [23]: > 1000 nM | Activity (Rattus norvegicus [24]): 4.85 | Activity (Rattus norvegicus [26]): 0.25 | Activity (Rattus norvegicus [27]): 1.84 | Activity (Rattus norvegicus [28]): 0.2 | Ki (Translocator protein): 13.3 nM | Activity (Rattus norvegicus [29]): 0.41 | Activity (Rattus norvegicus [30]): 17.28 | Activity (Rattus norvegicus [31]): 1.1 | Activity (Rattus norvegicus [32]): 0.21 | Activity (Rattus norvegicus [33]): 0.59 | Activity (Rattus norvegicus [34]): 0.46 | Activity (Rattus norvegicus [35]): 0.74 | Activity (Rattus norvegicus [36]): 0.05 | Activity (Rattus norvegicus [37]): 0.46 | Activity (Rattus norvegicus [38]): 0.58 | Activity (Rattus norvegicus [39]): 0.57 | Activity (Rattus norvegicus [40]): 0.12

CN1C(=O)CN=C(c2ccc(Cl)cc2)c2cc(Cl)ccc21 [RO-54864]
Ki [23]: > 1000 nM
